PMC7072008 (ACS infectious diseases, 2020)
Like-named read-outs stand apart in the source and are kept apart here.

What was measured:
S. mansoni adult worms [1] = assay: Ex vivo adult worm killing, continuous exposure; design: species or system Schistosoma mansoni; conditions: for LD50 against S. mansoni adult worms: 5 days incubation, media and compounds replaced daily
hGR = target: T1, hGR (Homo sapiens, UniProt P00390); assay: Inhibition of human glutathione reductase; format: biochemical; conditions: for Inhibition of hGR: at 2 mM (concentrations as high as 2 mM); for IC50: read-out: hGR IC50; for hGR IC50 fold higher than for TGR: selectivity TGR versus hGR
T1 sequence (P00390 44-522): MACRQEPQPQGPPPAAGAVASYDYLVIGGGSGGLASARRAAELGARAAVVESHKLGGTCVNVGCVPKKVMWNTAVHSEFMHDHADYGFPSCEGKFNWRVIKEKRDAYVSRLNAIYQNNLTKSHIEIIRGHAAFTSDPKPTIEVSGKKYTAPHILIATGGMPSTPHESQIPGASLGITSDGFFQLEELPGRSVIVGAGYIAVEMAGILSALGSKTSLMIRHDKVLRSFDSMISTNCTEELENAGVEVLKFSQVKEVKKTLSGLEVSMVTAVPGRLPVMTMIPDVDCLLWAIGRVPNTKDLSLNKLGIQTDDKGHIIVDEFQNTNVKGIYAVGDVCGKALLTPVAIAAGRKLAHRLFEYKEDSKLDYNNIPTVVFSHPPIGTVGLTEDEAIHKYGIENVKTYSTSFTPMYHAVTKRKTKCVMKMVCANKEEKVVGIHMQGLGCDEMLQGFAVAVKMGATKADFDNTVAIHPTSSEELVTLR

[2] = target: T2, TGR (GSSG reducing activity) (Schistosoma mansoni, UniProt Q962Y6); assay: TGR inhibition assay, GSSG reduction; format: biochemical; conditions: read-out: IC50 (GSSG); GSSG as substrate
T2 sequence (Q962Y6 1-598): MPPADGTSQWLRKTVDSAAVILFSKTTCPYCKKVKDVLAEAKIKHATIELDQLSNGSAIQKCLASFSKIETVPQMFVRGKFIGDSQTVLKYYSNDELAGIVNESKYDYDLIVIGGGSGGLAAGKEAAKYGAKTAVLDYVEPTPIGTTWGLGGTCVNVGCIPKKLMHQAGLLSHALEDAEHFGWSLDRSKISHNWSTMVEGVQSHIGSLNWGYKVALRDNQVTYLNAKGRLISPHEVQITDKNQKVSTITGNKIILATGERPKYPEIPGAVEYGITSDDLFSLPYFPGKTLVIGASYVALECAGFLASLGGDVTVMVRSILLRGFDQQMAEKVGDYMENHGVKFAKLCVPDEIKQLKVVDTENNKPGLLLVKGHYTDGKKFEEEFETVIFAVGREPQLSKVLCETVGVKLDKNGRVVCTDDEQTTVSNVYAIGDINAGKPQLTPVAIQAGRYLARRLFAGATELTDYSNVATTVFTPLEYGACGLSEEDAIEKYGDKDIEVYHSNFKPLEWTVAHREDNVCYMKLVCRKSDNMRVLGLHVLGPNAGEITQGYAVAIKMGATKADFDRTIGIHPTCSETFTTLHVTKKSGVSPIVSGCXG
Method in brief: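 Recombinant wild-type S. mansoni TGR (selenoprotein) was expressed in E. coli BL21 (DE3) with a His-SUMO tag. The tag was removed, leaving Gly-Ser-His at the N-terminus. Inhibition was measured as enzymatic GSSG reduction, run in triplicate.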

S. mansoni schistosomula = assay: Schistosomula; design: species or system Schistosoma mansoni
[3] = system: S. haematobium adult worms; assay: Ex vivo adult worm killing, continuous exposure; conditions: 10 μM
S. mansoni adult worms [4] = assay: Brief; design: species or system Schistosoma mansoni
[5] = target: T3, TGR (DTNB reducing activity) (Schistosoma mansoni, UniProt Q962Y6); assay: TGR inhibition confirmatory assay, DTNB reduction; format: biochemical
T3 sequence (Q962Y6 1-598): T2 sequence (Q962Y6 1-598)

[6] = system: S. mansoni juvenile worms; assay: Ex vivo juvenile worm killing, continuous exposure; design: species or system Schistosoma mansoni
Schistosoma mansoni TGR = conditions: read-out: TGR IC50 qHTS, cited from earlier work
[7] = cited from earlier work
TGR [8] = target: T4, TGR (Schistosoma mansoni, UniProt Q962Y6); assay: TGR dimer/monomer analysis by native PAGE; conditions: native PAGE after reaction with compound
T4 sequence (Q962Y6 1-598): T2 sequence (Q962Y6 1-598)

[9] = target: TGR activities (DTNB and GSSG reduction) in S. mansoni adult worms (Schistosoma mansoni, UniProt Q962Y6); assay: TGR activity in homogenates of treated worms; conditions: worms cultured in 50 μM compound, harvested before any worm death
Method in brief: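 Adult S. mansoni from infected Swiss-Webster mice, about 10 worm pairs per 1 mL RPMI with 10% FCS, 10 mM glutamine and penicillin/streptomycin, pre-cultured 24 h. Exposed to 50 μM compound in DMSO, refreshed daily; DMSO controls. Worms collected at set times, washed, homogenized and centrifuged; protein measured. NADPH-dependent DTNB and GSSG reduction assayed in triplicate versus time-matched controls.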

S. japonicum adult worms = assay: Ex vivo adult worm killing, continuous exposure; conditions: 12.5 μM, 120 h
TGR [10] = target: T4, TGR; assay: NADPH oxidase activity of inhibited TGR; format: biochemical; conditions: for H2O2 production compared with untreated TGR: Amplex Red and horseradish peroxidase
TGR [11] = target: T4, TGR; assay: NADPH-dependence and reversibility of TGR inhibition; format: biochemical; conditions: incubation with NADPH, activity 30 minutes and 3 hours after desalting
Schistosoma mansoni = conditions: overnight exposure; cited from earlier work
[12] = 20 μM, then 5 days in media without compound
[13] = read-out: IC50 (DTNB), DTNB as substrate
[14] = read-out: TGR IC50 Confirm, confirmatory assay
[15] = PubChem BioAssay, ref AID485364
[16] = 50 μM, then 5 days in media without compound
[17] = 100 μM, then 5 days in media without compound

| Structure (SMILES) | LD50 against S. mansoni adult worms (S. mansoni adult worms [1]) [µM] | Inhibition of hGR (hGR) | IC50 [2] [nM] | Sm Somula, dead (S. mansoni schistosomula; 10 μM, 24 h) | S. mansoni adult worm killing after 1 hr exposure (S. mansoni adult worms [4]; [12]) | IC50 [5, 13] [nM] | IC50 [5, 14] [nM] | Sm juvenile, dead ([6]; 10 μM, 120 h) | IC50 (Schistosoma mansoni TGR; [15]) [nM] | S. mansoni adult worm killing after 1 hr exposure (S. mansoni adult worms [4]; [16]) [%] | S. mansoni adult worm killing after 1 hr exposure (S. mansoni adult worms [4]; [17]) [%] | further results |
| --- | --- | --- | --- | --- | --- | --- | --- | --- | --- | --- | --- | --- |
| COC(=O)CS(=O)(=O)c1nnc(C(Cc2ccccc2)NC(=O)OC(C)(C)C)o1 (stereo not shown) [Compound 1] | 8.41 | did not inhibit | 390 ± 70 | 10 μM 24 h 99% d^‡ | 60% | 330 ± 70 | 330 | 10 μM 120 h 39% d^‡ | – | – | – | Adult worms Sh, dead ([3]; 144 h): 10 μM 144 h 67% d^‡ |
| CCN(c1ccccc1)S(=O)(=O)c1ccc(NC(=O)c2nc(S(C)(=O)=O)ncc2Cl)cc1 [Compound 2] | 9.07 | did not inhibit | 230 ± 30 | 10 μM 24 h 100% d^‡ | 40% | 210 ± 20 | 210 | – | 398 | – | – | Sm juvenile, dead ([6]; 10 μM, 24 h): 10 μM 24 h 100% d^‡ |
| O=c1c(Cl)c(-n2cc(CO)nn2)cnn1-c1ccccc1 [Compound 3] | 4.9 | 19% | 2490 ± 110 | 10 μM 24 h 100% d^‡ | about 10% | 2840 ± 80 | 2840 | – | – | 80 | – | IC50 (Schistosoma mansoni TGR; ref Li et al. 2015 [18]): 6300 nM; Adult worms Sm, dead (S. mansoni adult worms [1]; 10 μM, 72 h): 10 μM 72 h 100% d^‡; Adult worms Sh, dead ([3]; 96 h): 10 μM 96 h 100% d^‡; Sm juvenile, dead ([6]; 10 μM, 48 h): 10 μM 48 h 100% d^‡ |
| O=[N+]([O-])c1ccc2c(c1)S(=O)(=O)C=C2 [Compound 4, Stattic] | 7.08 | – | 2200 ± 200 | 10 μM 24 h 100% d^‡ | about 10% | 2010 ± 140 | 2010 | – | – | 100 | – | Tolerability in animal models ([7]; animal models of different diseases): well tolerated; IC50 (Schistosoma mansoni TGR; ref Li et al. 2015 [18]): 5440 nM; Adult worms Sm, dead (S. mansoni adult worms [1]; 10 μM, 144 h): 10 μM 144 h 76% d^‡; IC50 (hGR): 30700 nM; hGR IC50 fold higher than for TGR (hGR): 15 fold; Monomer formation of TGR (TGR [8]): No evidence for monomer formation; Sm juvenile, dead ([6]; 10 μM, 72 h): 10 μM 72 h 100% d^‡ |
| COc1ccc([N+](=O)[O-])c(S(=O)(=O)c2ccc(Cl)cc2)n1 [Compound 5, TRi-1] | 10.1 | – | 50 ± 10 | 10 μM 24 h 100% d^‡ | about 10% | 60 ± 10 | 60 | 10 μM 120 h 57% d^‡ | 100 | 60 | – | Tolerability in animal models ([7]; in vivo): well tolerated; IC50 (hGR): 104000 nM; hGR IC50 fold higher than for TGR (hGR): 1700 fold |
| CCOC(=O)C(C(=O)OCC)c1cc(Br)c2noc3c2c1C(=O)c1ccccc1-3 [Compound 6] | – | 25% | 150 ± 20 | – | – | 140 ± 10 | 140 | – | 631 | – | – | Inhibition of TGR activity (DTNB and GSSG reduction) in worm homogenates [9]: ~ 60%; S. mansoni adult worm killing after 1 hr exposure (S. mansoni adult worms [4]; all concentrations tested (10, 20, 50, 100 μM)): no worm killing |
| Oc1ccc(CNc2cccc(C(F)(F)F)c2)c2cccnc12 [Compound 7] | 18.2 | did not inhibit | 130 ± 30 | – | 10% | 90 ± 20 | 90 | – | 316 | – | 80 | Adult worms Sj, dead (S. japonicum adult worms): 12.5 μM 120 h no killing; H2O2 production compared with untreated TGR (TGR [10]): less H2O2 than untreated TGR; Induction of NADPH oxidase activity in TGR (NADPH consumption, superoxide production) (TGR [10]; TGR 500 nM, NADPH 100 μM, 30 min, 20 μM for 1, 2, 5-8, 50 μM for 3 and 4, desalted): lowest NADPH oxidase activity; Decrease of NADPH consumption compared with uninhibited TGR (TGR [10]; after treatment and desalting): about 50%; Adult worms Sm, dead (S. mansoni adult worms [1]; 12.5 μM, 120 h): 12.5 μM 120 h 43% d^‡; Sm Somula, dead (S. mansoni schistosomula; 12.5 μM, 120 h): 12.5 μM 120 h 61% d^‡; Cytotoxicity against mammalian cells compared with schistosome worms (Vero cells): notable exception; Sm juvenile, dead ([6]; 12.5 μM, 120 h): 12.5 μM 120 h 8% d^‡ |
| COc1ccc(C(Nc2cc(C)ccn2)c2ccc3ccc(C)nc3c2O)cc1 (stereo not shown) [Compound 8] | 12.4 | did not inhibit | 330 ± 50 | – | 10% | 130 ± 40 | 130 | 10 μM 120 h 24% d^‡ | 398 | – | 30 | Adult worms Sj, dead (S. japonicum adult worms): 12.5 μM 120 h 56% d^‡; Reversibility of TGR inhibition (TGR [11]): reversible inhibition; H2O2 production compared with untreated TGR (TGR [10]): same low amounts of H2O2 as untreated TGR; Adult worms Sm, dead (S. mansoni adult worms [1]; 12.5 μM, 120 h): 12.5 μM 120 h 53% d^‡; Sm Somula, dead (S. mansoni schistosomula; 10 μM, 120 h): 10 μM 120 h 20% d^‡ |
| Cc1c(-c2cnccn2)ssc1=S [oltipraz, reference compound] | 2 | – | – | – | – | – | – | – | – | – | – | – |
| O=C(C1CCCCC1)N1CC(=O)N2CCc3ccccc3C2C1 (stereo not shown) [praziquantel, reference compound] | 0.5 | – | – | – | – | – | – | – | – | – | 20 | LD50 of praziquantel (Schistosoma mansoni): 40 µM |
